Measured values reported in the EternaBench riboswitch data.

System: MS2 coat protein
Test: apparent Kd, MS2 coat protein; higher = weaker binding; RNA-MaP array; FMN 200 µM where present
Procedure, shortened: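 Each design was made on Illumina sequencing-chip clusters by stalled E. coli RNA polymerase and titrated with SNAP-549-labelled MS2 coat protein from 0.7 or 1.5 nM, doubling to 3 µM, in the absence and then the presence of constant ligand. The buffer was 100 mM Tris-HCl pH 7.5, 80 mM KCl, 4 mM MgCl2, BSA, DTT, yeast tRNA and Tween-20. The apparent Kd is the median of filtered per-cluster fits of binding curves, with green signal normalised to red-channel RNA signal and control-cluster median Fmax.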

[1] = designed as: ON switch for flavin mononucleotide, no ligand
[2] = ligand present: flavin mononucleotide, designed as: ON switch for flavin mononucleotide
[3] = designed as: OFF switch for flavin mononucleotide, no ligand
[4] = ligand present: flavin mononucleotide, designed as: OFF switch for flavin mononucleotide

Sequence	apparent Kd [1] [nM]	apparent Kd [2] [nM]	apparent Kd [3] [nM]	apparent Kd [4] [nM]
GACAUGGUCCAGAAGGGCUAUUUAUUUAAGUACGAUUUAGAACAGCAUAGCAGGAUAUGGCUAACAUGAGGAUCACCCAUGUUC	19.3	11.9		
GACAUUGGCAAGAAGGCAAACAUGAGGAUCACCCAUGUUCUGUAUGUAUAUUGAGGAUAUUGCCAAUGUAUGUGGAUCACCCAA			9.44	8.28
GACCGCGAGGGAGGAUAUGGAGCCUUAUUGGCUCCAGAAGGUCCAUAAGGGACAUGAGGAUCACCCAUGUGGGUUGAAGCGGUC	155	57.2		
GACCGUCACAAUAACCGGUUGAACGAGGAUAUGAUCACUGGGCCUGCACAUGAGGAUCACCCAUGUCAGAAGGCGUUCAGUCCC			5.53	16.4
GACGGGAAUGAGAAGGGUCACAUGAGGAUCACCCAUGUGCUCUUCGCCGUGACAGGAUAUCAUUGCCGCCAGGUUAGAUUUUUG			7.87	22.3
GACGGGCAGCUCGUGAUCCCAUCGCCAGAAGGGCCACAUGAGGAUCACCCAUGUCGUAAAACAAGGCAGGAUAUGGCAGGGAAC	9.93	5.21		
GACGGGUGGGUAGGAUAUGGCUAUGUCUCAUUGCUAGAAGGACCAGCUGCUACAUGAGGAUCACCCAUGUCGUAGUGCACCCAG	189	13.1		
GACUCGCGCACAGGAUAUCCACGGAGCGGACGCGGAGAAGGGUGACAUGAGGAUCACCCAUGUACGUGAGUCUAGAUCACUUCC	76.8	22.5		
GACUGACGAGGAUAUACAUGAGGAUCACCCAUGUAAGAUCAGCGACUUCGGUCGCAAUGUAGAAGGCGUCAGUC			28.2	326
GACUGCUGAGGAUAUACAUGAGGAUCACCCAUGUGCUUCAGUAUCGAAAGAUACAUUGGUAGAAGGUGGUAGUC			13.4	21.4
GACUGGCAGCUAGGAUAUGGGCGAUCACAUGAGGAUCACCCAUGUCAACAUCAAAACAAGAUUAACCAGAAGGAGCCGCGGGCU	17.3	49.7		
GACUUGGCUACAUGAGGAUCACCCAUGUUUGACUGGAUCGAUCAGGAUAUAGUAAUUUGCAACAAUUAGAAGGGAUAUUUACGG	65.9	56.9		
GAGAAGAGGGAAGGAUAUACAUGAGGAUCACCCAUGUAGAUAGGUUUAAUAGGUUGUUGUAGUUUGUAGAAGGUCCGGUUUGUU			17.8	16.7
GAGAUGUGAGGAUAUCUAGACCGCGGCAGAGCUGCGGUCCGAGAGAAGGCACAUGAGGAUCACCCAUGUGAUGA			57	207
GAGCCUCCGUAGAAGGCCGCGGAAUCCGAACGCGGAGGAUAUACAUGAGGAUCACCCAUGUGAAAGUGGAACGAUAAAACGCUU			14.7	47.2
GAGCGAAAGCUCAAUGUCGAUAGCAGAAGGACAUCCAACAACAUGAAAACAUGAGGAUCACCCAUGUAGGAUAUGCUAUCGACU			6.8	7.4
GAGCGAAAGCUCAAUGUCGAUAGCAGAAGGACAUCCUUAAACAUGAAAACAUGAGGAUCACCCAUGUAGGAUAUGCUAUCGACU			7.31	9.1
GAGCGAAAGCUCAAUGUCGAUAGCAGAAGGACAUGUAAAUACAUGAAAACAUGAGGAUCACCCAUGUAGGAUAUGCUAUCGACU			5.46	12.7
GAGCGGGAAACAUGAGGAUCACCCAUGUGAUGAAUCCUCACAUAGGAUAUCCACACGAGAAGUGUGGAGAAGGAUGACCCGGUC			1120	1700
GAGUACUUAGGAUAUACAUGAGGAUCACCCAUGUCUAGGCGGCGCUGGGUCCCUCGCAGUAGAAGGAAGCGCUG			24.6	42.3
GAGUAGUUAAAAGGAUAUUGAUUAUUGUAGGAUCAAGAAGGUUUUAACAUGAGGAUCACCCAUGUAGGACUAUUCCUGUGAAAA	15.6	12.7		
GAGUAGUUGAUAGGAUAUUGAUUGUUAUAGGAUCAAGAAGGAUCUAACAUGAGGAUCACCCAUGUAGGACUAUUCCUGUGUAUC	22.1	19.2		
GAGUAGUUGGAAGGAUAUCGAUUGUUAUAGAAUCGAGAAGGUCCUAACAUGAGGAUCACCCAUGUAGGACUAUUCCUGUGUAUC	11.3	9.64		
GAGUGACAUGAGGAUCACCCAUGUGAGGAUAUCGGCCGGACCUUGUUAGCUUCCACCGCGAGAAGGCACAUCGG			23.3	27.9
GAGUGACAUGAGGAUCACCCAUGUGAGGAUAUCGGCCGGACCUUGUUAGCUUCCGCCGCGAGAAGGCACAUCGG			71.8	157
GAGUGGAAGGCCGCUACAUGAGGAUCACCCAUGUGCUAAGCACAGGAUAUCGCGCUGGCCCGGCGCGAGAAGGGUGACGGCCUG	674	324		
GAGUGGUUGGGAGGAUAUGCAUUGUUAUUAAAUGCAGAAGGUUUUAACAUGAGGAUCACCCAUGUAGGACUAUUCCUGUGUUUC	17.4	14.6		
GAGUGUACGGAGGAUAUGUUAUACGAUGACCGAACAGAAGGCCGAACAUGAGGAUCACCCAUGUGUCUUCUAGG			16	22.8

Sequence	apparent Kd [1] [nM]	apparent Kd [2] [nM]	apparent Kd [3] [nM]	apparent Kd [4] [nM]
GAUACACAUGAGGAUCACCCAUGUCGUAUGACAUGAGGAUAUGUACAGACUUCGGUCUGUACAGAAGGCAUGUGUC	115	199		
GAUAGGACAGAGAAGGACAUAGCUAGAGAUACUAGCAUAUGAACCUCUACAUGAGGAUCACCCAUGUAGGAUAUCUGUCCUAUC			6.07	6.21
GAUAUAGUUGAGAAGGGAAGGGCACAGUCCUCUCUAAAACUACAUGAGGAUCACCCAUGUGGCUUUCAGGAUAUCAGCGCUAAA			22.5	109
GAUCAAAACACUCCUUACACUACAUGAGGAUCACCCAUGUAGCAGGAUAUCGUUGCUCCUCGCUGCGAGAAGGGCUACGGGCGG			8.02	13.8
GAUCAACAUGAGGAUCACCCAUGUGAGGAUAUGAUACUAUGUACUUCGGUACAUAGUAUCAGAAGGCAUUAGGA			51.8	39.6
GAUCCUUAAGUCAGGAUAUCAAGCAAACUCUAAAUUGAGAAGGGACAUGAGGAUCACCCAUGUCACCGAAAUAA			14.7	16.2
GAUCGACCUGAGAAGGCACAUGAGGAUCACCCAUGUUGAACCAUACAUGCCACAAAGUGGCAGUGUGAGGAUAUCAGGUCGAUC			5.81	8.34
GAUCUGACAGGAUAUACAUGAGGAUCACCCAUGUACGAGCUAGCGAAAGCUAGCUCAGGUAGAAGGGUCAGAUC			12.3	16.4
GAUGAGAGAGGAUAUACAUGAGGAUCACCCAUGUAAUUUUCGGACAUGGAAGCUGGAUGUAGAAGGCUCGCAUG			20	46.2
GAUGAGGUAGGAUAUACGAGAAGAUAGGGUAGAUAGAGAACACAUGAGGAUCACCCAUGUAGAAGGACCAGUAG			25.3	55.7
GAUGCACAUGAGAAGGCGAUCAUGAAACAUGAUCGAGGAUAUCAUGUAAACAUGAGGAUCACCCAUGUAUGGGUAAAGUGCAUC	446	32		
GAUGCGAAUGUGAGGAUAUCGGAGUAUUUAAACUCUGAGAAGGCACAUGAGGAUCACCCAUGUCCGUGCGUCUA			506	130
GAUGGAGAGCAGGAUAUCUUGGGUAAGCAUCAUAGAGAAGGGCUCACAUGAGGAUCACCCAUGUGGUCCAAGAA			14.2	56
GAUUCACAUGAGGAUCACCCAUGUGAGGAUAUAGUGCAAGAGGUGGAUGCCCACCUCCCUAGAAGGCACACGGG			28.6	24
GCAAAGCCUGACAUGAGGAUCACCCAUGUUAGAUUGUUAUGUCAGGAUAUUGUCUAGAAACUAGACAAGAAGGGAUGCUUUGCU	421	25.3		
GCAAAGCCUGACAUGAGGAUCACCCAUGUUAGAUUGUUAUGUCAGGAUAUUGUCUAGACACUAGACAAGAAGGGAUGCUUUGCA	386	38.4		
GCAAUAGCAUGAGGAUAUGCUGGAGUUUAGACAGUAGAAGGCAUGUCAUAAGACAUGAGGAUCACCCAUGUAAUUACAAUAGCA	45.9	22.1		
GCACAGGCAGGAUAUACAUGAGGAUCACCCAUGUGACCCUUGAAGUACUCGCGUACUCGUAGAAGGGCCUGUGC			177	302
GCACGAGACUAAGGAUAUGGUGUAUCUACAUGAAACAUGAGGAUCACCCAUGUAGUAAGUAUGAUUCAGAAGGUAGAGACGUGC	49.7	23		
GCACGAUAUCAGGAUAUGACUAGCCUCGGCUAGUCAGAAGGGAUGACAUGAGGAUCACCCAUGUGAUCACGUGC			57.2	77.9
GCACGGUAAGUGAGGAUAUACCUCUGGAUACAGAGGUAGAAGGCACAUGAGGAUCACCCAUGUCUCAGCCGUGC			16.3	78.2
GCACUGGAUGUAGGAUAUCAGGACGAUAAGUCCUGAGAAGGACAUGAGGAUCACCCAUGUAACCUCUAACCAGUGCAUAAUAUA			12.6	23.1
GCACUGGAUGUAGGAUAUCAGGACGAUAAGUCCUGAGAAGGACAUGAGGAUCACCCAUGUACUCAAAACCAGUGCUAUAAUAUA			15.6	23.8
GCACUGGAUGUAGGAUAUCAGGACGAUAAGUCCUGAGAAGGACAUGAGGAUCACCCAUGUGAAAAUUCCAGUGCAAAUAAUAUA			13	19.1
GCACUGGAUGUAGGAUAUCAGGACGAUAAGUCCUGAGAAGGACAUGAGGAUCACCCAUGUGAUUACACCAGUGCAAAUAAUAUA			5.78	7.06
GCACUUAGAGAUGAACCGUUACUAACAUGAGGAUCACCCAUGUAGGAUAUGCUAAUAGUAUUGAAGCAGAAGGACACUAAGUGC			5.25	6.51
GCAGAUCAAGUGAGGAUAUCGUCUACCUCGGUAGACGAGAAGGCACAUGAGGAUCACCCAUGUGAUUGAUCUGC			17.6	23.6
